SENP8 block-1: blocks human SENP8 cleavage of Nedd8 substrate. Q96LD8. recombinant SENP8, Nedd8 substrate fluorescence. inhibition, % at 20 µM. 0.64% of 360,000 active. AID 602440; in the data active = inhibition mostly above about 40%, no sharp cut-off; inactive = mostly below about 27%
SENP7 inh: blocks the human protease SENP7; 1.5% of 330,000 active; inhibition, % at 5 µM; recombinant SENP7, Z-RLRGG-aminoluciferin luminescence, 40 min; Q9BQF6;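 active = inhibition above about 50% at the single test dose, limit read from the data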;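 note: plate controls were DMSO with enzyme for no effect and no enzyme buffer wells for full effect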
SENP8 block-2: inhibitors of human SENP8 protease. Q96LD8. inhibition, % at 10 µM. purified SENP8, Z-RLRGG-aminoluciferin cleavage, luminescence. 1.2% of 330,000 active; in the data active = inhibition above about 50%
SENP1 inh: SENP1 (human) catalytic domain inhibition; Q9P0U3; recombinant SENP1 catalytic domain, CyPet-SUMO1-YPet FRET cleavage; inhibition, % at 10 µM; 0.21% of 360,000 active; AID 624204;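 active = inhibition at least 30% at 10 µM, raw YFP signal under a set limit, fluorescence ratio 0.5 to 1.5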;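 note: 0% = enzyme with DMSO and 100% = no enzyme wells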
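System: Recombinant human SENP1 catalytic domain, His6-tagged | Incubation: Enzyme reaction for 50 min at room temperature, dark | Medium: Tris pH 8 with BME, BSA, NP40 and catalase | Also added: 25 nM SUMO1 FRET substrate | Compound: 10 µM single point, 0.5% DMSO | Measured by: FRET fluorescence in CFP and YFP emission channels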
SENP6 inh: inhibitors of human SENP6 protease; 1.8% of 330,000 active; Q9GZR1; AID 2599; Recombinant SENP6 catalytic domain, aminoluciferin luminescence; inhibition, % at 10 µM;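 active = inhibition above about 50% at the single tested dose, limit read from the data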;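 note: plate controls were DMSO wells with enzyme for no effect and DMSO wells lacking enzyme for full effect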
Target sequence (Q9GZR1 628-1112 limits assumed): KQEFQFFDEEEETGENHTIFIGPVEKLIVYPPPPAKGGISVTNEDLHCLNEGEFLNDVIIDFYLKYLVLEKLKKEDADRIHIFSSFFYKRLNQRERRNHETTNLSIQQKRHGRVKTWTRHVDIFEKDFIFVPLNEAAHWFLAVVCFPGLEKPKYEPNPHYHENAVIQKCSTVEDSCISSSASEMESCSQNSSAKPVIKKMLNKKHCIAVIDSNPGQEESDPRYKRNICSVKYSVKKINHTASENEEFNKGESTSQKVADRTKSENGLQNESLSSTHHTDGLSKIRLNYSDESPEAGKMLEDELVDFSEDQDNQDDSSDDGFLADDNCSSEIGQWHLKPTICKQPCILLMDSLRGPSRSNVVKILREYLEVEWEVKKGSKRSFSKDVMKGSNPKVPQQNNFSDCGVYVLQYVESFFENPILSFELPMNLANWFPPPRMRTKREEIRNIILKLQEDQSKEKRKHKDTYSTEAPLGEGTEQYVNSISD
SENP8 conf: human SENP8 inhibition, confirmed. Recombinant SENP8, Z-RLRGG-aminoluciferin luminescence, 60 min. inhibition, % at 12.5 µM. 40% of 6,200 active. AID 488912. shares compounds with SENP7 inh;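 active = mean inhibition across replicates above about 50%, limit read from the data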
SENP6 confirm: confirmation of human SENP6 protease inhibitors; inhibition, % at 12.5 µM; AID 488915; shares compounds with SENP7 inh; recombinant SENP6, Z-RLRGG-aminoluciferin luminescence; 58% of 6,200 active
SENP7 confirm: human SENP7 inhibition, confirmed; 69% of 6,200 active; shares compounds with SENP7 inh; recombinant SENP7, Z-RLRGG-aminoluciferin luminescence, 40 min; inhibition, % at 12.5 µM; AID 488917
Casp3 SENP sel: selectivity test for SENP inhibitors: human caspase-3 inhibition | 60% of 6,200 active | shares compounds with SENP7 inh | inhibition, % at 12.5 µM | AID 488918 | purified caspase-3, Z-DEVD-aminoluciferin luminescence, 60 min;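 active = mean inhibition above about 50%, limit read from the data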;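 note: plate controls were enzyme with DMSO for no effect and wells without caspase-3 for full effect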
Target sequence (P42574 28-227 limits assumed): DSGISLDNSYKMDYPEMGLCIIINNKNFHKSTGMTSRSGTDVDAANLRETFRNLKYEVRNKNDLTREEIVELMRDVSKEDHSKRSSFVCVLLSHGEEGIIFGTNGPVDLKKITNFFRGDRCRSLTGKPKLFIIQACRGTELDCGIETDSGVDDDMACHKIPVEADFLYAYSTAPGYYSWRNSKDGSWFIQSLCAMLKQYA
Luc interf: luminescence interference (SENP counter-screen); shares compounds with SENP7 inh; Pre-incubated SENP8/Z-RLRGG-aminoluciferin, luciferase luminescence interference; inhibition, % at 12.5 µM; 39% of 6,200 active;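 active = mean inhibition above about 50% when retested at one dose, limit read from the data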;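 note: plate controls were DMSO wells with completed reaction for no effect and substrate without enzyme for full effect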
Starred values were filed as active, the others as inactive; nt = no result shown. Rows were chosen to be rich in hits. Some 2.5% of all compounds tested hit in one or more screens of this group.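 Rule for the calls, unless noted: active = mean inhibition above about 50% in the one-dose retest (limit read from the data); inactive = the rest.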

SMILES | SENP8 block-1 | SENP7 inh | SENP8 block-2 | SENP1 inh | SENP6 inh | SENP8 conf | SENP6 confirm | SENP7 confirm | Casp3 SENP sel | Luc interf
CC(=O)c1ccccn1 | 6.8 | 0.9 | -11.9 | 1.5 | -13.8 | nt | nt | nt | nt | nt
CCC(=O)Nc1ccc(NC(=O)c2cc3ccccc3o2)c(OC)c1 | -12.3 | 4.3 | -5.7 | -1.4 | 21.8 | nt | nt | nt | nt | nt
Cc1cccc(-c2nsc(SCC(=O)N3CCCC3)n2)c1 | 33.0 | 67.2* | 49.3 | 0.3 | 80.1* | 58.6* | 65.2* | 87.2* | 77.0* | 54.9*
CCOC(=O)c1ccc(-c2ccc3c(c2)CCC3)nc1C | 21.3 | 70.4* | 52.5* | 0.8 | 60.3* | 57.2* | 57.3* | 80.4* | 48.9 | 42.9
CC(C)[C@H](NC(=O)OC(C)(C)C)c1cc(C(=O)N[C@@H](C)c2ccccc2)c(N)s1 | -2.6 | nt | nt | 1.1 | nt | nt | nt | nt | nt | nt
CCNC(=S)NNC(=O)c1cc(-c2cccc(OC)c2)nc2ccccc12 | -56.5 | 11.5 | 41.3 | 2.2 | 56.8* | 64.0* | 60.5* | 79.0* | 85.2* | 70.8*
O=C(/C=C/c1ccccc1)Nc1cccc(C(=O)O)c1 | 2.0 | 99.6* | 96.6* | 2.6 | 98.7* | -25.0 | 98.9* | 103.1* | 95.3* | 98.0*
Nc1nccc(-c2cc(-c3ccc(Cl)cc3Cl)no2)n1 | -208.2 | 95.0* | 92.5* | -1.7 | 95.4* | 79.7* | 86.8* | 91.4* | 76.0* | 42.2
Cc1cc(=O)c(C(=O)Nc2cccc(C(=O)NC3CC3)c2)nn1-c1ccccc1 | 16.1 | nt | nt | -0.9 | nt | nt | nt | nt | nt | nt
Oc1ccc(Br)cc1C=Nc1ccc(Cl)cc1 | 2.4 | 3.7 | -7.2 | -20.5 | -18.0 | nt | nt | nt | nt | nt
N#C/C(=C/c1ccc(F)cc1)c1nnc(NC(=O)c2ccccc2)s1 | -419.8 | 6.1 | -4.2 | -36.3 | -6.2 | nt | nt | nt | nt | nt
O=C(/C=C/c1ccccc1Cl)Nc1ccncc1 | 24.7 | 29.6 | 35.2 | -1.2 | 61.7* | 26.4 | 20.7 | 68.5* | 29.1 | 58.4*
Oc1[nH]c2ccc(Br)cc2c1N=Nc1ccc(F)cc1 | 23.0 | 7.1 | 2.8 | 13.2 | -2.5 | nt | nt | nt | nt | nt
CCOc1ccc(NC(=O)Nc2ccon2)cc1 | -2.6 | 53.8* | 15.3 | -0.9 | 55.4* | 22.4 | 21.2 | 66.7* | 74.5* | 22.8
Cc1c(C(=O)NNC(=S)Nc2ccc(S(N)(=O)=O)cc2)oc2ccccc12 | -385.9 | 4.6 | 3.8 | -3.8 | 1.7 | nt | nt | nt | nt | nt
NNC(=O)c1cccc(COc2ccc3c(c2)CCC3)c1 | 15.9 | 17.3 | 44.3 | 1.5 | 69.1* | 68.0* | 60.9* | 87.9* | 45.0 | 86.2*
O=C(Nc1ccccc1)Nc1ccc2ncoc2c1 | -9.8 | 62.5* | 25.2 | 2.1 | -0.5 | 57.9* | 53.4* | 82.5* | 66.9* | 58.1*
O=C(/C=C\Nc1cccc(F)c1)c1ccc2c(c1)OCO2 | -182.3 | 96.2* | 55.5* | -57.3 | 94.1* | 78.7* | 86.9* | 91.8* | 84.3* | 27.9
CCCNC(=O)C(Cc1ccc(F)cc1)NC(=O)c1ccccc1 (centres undefined) | 4.1 | 8.6 | -8.7 | 3.6 | 2.0 | nt | nt | nt | nt | nt
C(=N\Nc1nc(-c2ccccc2)cs1)/c1ccco1 | -18.2 | 47.2 | 54.5* | -5.8 | 72.2* | 64.6* | 65.7* | 87.1* | 37.2 | 57.9*
O=C(Nc1ccccc1)Nc1ccc(C(=O)N2CCCC2)cc1 | 11.6 | 97.1* | 93.6* | 0.7 | 96.8* | 96.5* | 96.9* | 101.7* | 97.8* | 74.0*
Cc1cc(C(=O)Nc2cccc(C(=O)O)c2)oc1C | 18.9 | 98.1* | 92.4* | 1.2 | 92.3* | 94.7* | 95.1* | 99.6* | 86.5* | 93.6*
O=C(CCCn1ncn2c(cc3occc32)c1=O)NCc1ccccc1F | -7.7 | -2.8 | -4.0 | 0.3 | 0.9 | nt | nt | nt | nt | nt
CC1=NN(C(N)=S)C(=O)C1N=Nc1cccc(Cl)c1C (centres undefined) | 14.8 | 59.2* | 84.5* | 1.5 | 93.8* | 94.7* | 94.3* | 100.0* | 88.0* | 83.1*
Clc1ccc(-c2cn3c(n2)-c2ccccc2C3)cc1Cl | 1.7 | 98.2* | 92.7* | -0.5 | 94.4* | 43.3 | 83.8* | 93.8* | 80.5* | 38.2
SMILES | SENP8 block-1 | SENP7 inh | SENP8 block-2 | SENP1 inh | SENP6 inh | SENP8 conf | SENP6 confirm | SENP7 confirm | Casp3 SENP sel | Luc interf
CCOc1cccc(C(=O)Nc2ccc3c(c2)OCCO3)c1 | 15.0 | 64.6* | 41.8 | 1.1 | 69.1* | 66.2* | 63.1* | 89.2* | 77.0* | 69.0*
Clc1ccccc1-c1nc(-c2ccccc2)n[nH]1 | 6.2 | 73.9* | 53.2* | 0.3 | 73.9* | -5.6 | 56.7* | 84.8* | 62.4* | 66.2*
CCCCN1C(=O)C(C(=O)OCc2ccccc2)CC2=C1CCCC2=O (centres undefined) | -2.6 | nt | nt | 1.8 | nt | nt | nt | nt | nt | nt
FC(F)Oc1ccc(C2N=C(c3ccccc3)NO2)cc1 (centres undefined) | -19.7 | 1.7 | 53.7* | -1.8 | 61.9* | 17.0 | 28.1 | 23.7 | 17.9 | 13.8
COc1ccc(-n2nc3c(c2NC(=O)COc2ccccc2OC)CS(=O)(=O)C3)cc1 | 7.8 | nt | nt | -0.6 | nt | nt | nt | nt | nt | nt
N/C(=N\OC(=O)CCC1CCCC1)c1ccccn1 | 6.9 | 67.8* | 66.5* | 0.9 | 87.4* | 82.0* | 80.1* | 95.1* | 90.7* | 82.8*
O=C(Nc1nc(=O)c2ccccc2s1)c1ccc(Cl)cc1 | 24.5 | 26.9 | -21.8 | 3.0 | 6.5 | nt | nt | nt | nt | nt
Oc1ccc2ccccc2c1N=Nc1ccc(F)cc1 | 36.1 | 6.7 | -7.4 | 6.3 | 6.0 | nt | nt | nt | nt | nt
C[C@H](CO)N1C[C@H](C)[C@@H](CN(C)Cc2ccncc2)OCc2cnnn2CCCC1=O | 4.0 | nt | nt | 0.4 | nt | nt | nt | nt | nt | nt
C=CCNC(=O)/C(=C/c1cccc([N+](=O)[O-])c1)NC(=O)c1ccco1 | 30.5 | -1.1 | 1.0 | -1.3 | 2.0 | nt | nt | nt | nt | nt
CC(C)(C)C1CCC(N2CCN(c3ccccc3)CC2)CC1 (centres undefined) | 20.9 | -13.4 | -10.5 | 0.2 | -6.3 | nt | nt | nt | nt | nt
O=C(O)C(=O)Nc1nc(-c2ccc3c(c2)OCCO3)cs1 | -23.4 | 24.1 | 44.5 | 2.7 | 73.2* | 66.9* | 66.0* | 89.2* | 88.3* | 75.6*
O=C(Nc1nnc(CSCc2ccccc2F)s1)c1cccc([N+](=O)[O-])c1 | -18.9 | 3.6 | 25.0 | -7.0 | 55.7* | 9.7 | 5.6 | 1.5 | 7.0 | 0.8
Fc1ccc(-c2nc(-c3cccs3)[nH]c2-c2ccc(F)cc2)cc1 | -294.9 | -1.5 | -5.0 | 15.8 | 6.7 | nt | nt | nt | nt | nt

From PubChem BioAssay
